According to ChEMBL document CHEMBL3616433, “Synthesis and anti-cancer potential of the positional isomers of NOSH-aspirin (NBS-1120) a dual nitric oxide and hydrogen sulfide releasing hybrid” (Bioorg Med Chem Lett, 2015):
Activity calls are given as the source filed them. No cut-off for these calls is given here.

Key:
[1] = test system: HT-29; test: Cell cycle arrest in human HT-29 cells assessed as accumulation at G2/M phase at 1 to 2 times IC50 after 24 hrs using propidium iodide by flow cytometry; type: functional, cell-based; details: in the assay text read “G0/G1 phase” for “G2/M phase”
How it was run: (§1)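 HT-29 cells (0.5×10^6) treated 24 h, then trypsinized, fixed in 70% ethanol (10 min, −20°C), held in PBS/1% FBS/0.5% NP-40 on ice 5 min, and stained with propidium iodide 40 µg/mL plus RNase IIA 200 µg/mL. Flow cytometry within 30 min, >10,000 events per subset. Phase percentages were taken from DNA-content histograms. Representative of two experiments agreeing within 10%.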

[2] = test system: HT-29; test: Induction of ROS generation in human HT-29 cells assessed as increase in intracellular superoxide anion level at 500 nM after 1 hr using DHE staining by flow cytometry relative to control; type: functional
How it was run: (§2)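 HT-29 cells (0.3×10^6/well) plated for 24 h, then treated 1 h. They were trypsinized, PBS-washed, and loaded with dihydroethidium (5 µM) for 30 min at 37°C in the dark. Superoxide fluorescence was measured by flow cytometry relative to basal. Mean ± SEM of three independent experiments.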

[3] = test system: HT-29; test: Cytotoxicity against human HT-29 cells assessed as growth inhibition after 24 hrs by MTT assay; type: functional, cell-based; details: HT-29, 24 h
How it was run: (§3)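 Cells grown in RPMI 1640 with 10% FBS, penicillin/streptomycin, at 37°C and 5% CO2. Compounds came from 100 mM DMSO stocks, with final DMSO 1% in all media. Growth was read by colorimetric MTT kit after 24 h. IC50 came from dose-response curves. Mean ± SEM of three to five experiments, each in triplicate.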

[4] = test system: HT-29; test: Induction of ROS generation in human HT-29 cells assessed as increase in intracellular peroxide level at 500 nM after 1 hr using DCFDA staining by flow cytometry relative to control; type: functional
How it was run: (§4)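 Plate HT-29 cells at 0.3×10^6/well for 24 h, then treat 1 h. Trypsinize, wash in PBS, and incubate with DCFDA (10 µM) 30 min at 37°C in the dark. Read fluorescence by flow cytometry as fold over basal. Mean ± SEM of three independent experiments.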

[5] = test system: HT-29; test: Cytotoxicity against human HT-29 cells assessed as reduction in PCNA expression at 100 to 1000 nM after 24 hrs by ELISA relative to vehicle treated control; type: functional, cell-based
How it was run: (§5)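 HT-29 cells (1×10^6 cells/mL) exposed to a range of concentrations for 24 h. PCNA antigen was quantified by ELISA kit per the manufacturer's protocol and expressed as % of vehicle-treated cells. Mean ± SEM of 3 experiments run in duplicate; ANOVA with Tukey's test.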

[6] = test system: HT-29; test: Cell cycle arrest in human HT-29 cells assessed as accumulation at S phase at 1 to 2 times IC50 after 24 hrs using propidium iodide by flow cytometry; type: functional, cell-based; how it was run: as §1
[7] = test system: HT-29; test: Cell cycle arrest in human HT-29 cells assessed as accumulation at G0/G1 phase at 1 to 2 times IC50 after 24 hrs using propidium iodide by flow cytometry; type: functional, cell-based; how it was run: as §1
[8] = test system: HCT-15; test: Cytotoxicity against human HCT15 cells assessed as growth inhibition after 24 hrs by MTT assay; type: functional, cell-based; details: HCT-15, 24 h; how it was run: as §3
[9] = test system: HT-29; test: Induction of apoptosis in human HT-29 cells assessed as early apoptotic cells at 100 to 1000 nM after 24 hrs using annexin-V staining by flow cytometry relative to control; type: functional, cell-based
How it was run: (§6)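 HT-29 cells (0.5×10^6 cells/mL) treated 24 h, washed, and resuspended in Annexin binding buffer (HEPES pH 7.4, NaCl, CaCl2). They were stained with Annexin V-FITC (final 0.5 µg/mL) and propidium iodide (final 20 µg/mL) for 5–15 min at room temperature in the dark, then analysed by flow cytometry for early apoptotic cells. Mean ± SEM of 3 experiments in duplicate.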

[10] = test system: HT-29; test: Induction of ROS generation in human HT-29 cells assessed as increase in intracellular peroxide level at 250 nM after 1 hr using DCFDA staining by flow cytometry relative to control; type: functional; how it was run: as §4
[11] = test system: HT-29; test: Induction of apoptosis in human HT-29 cells assessed as early apoptotic cells at 50 to 500 nM after 24 hrs using annexin-V staining by flow cytometry relative to control; type: functional, cell-based; how it was run: as §6
[12] = test system: HT-29; test: Cell cycle arrest in human HT-29 cells assessed as accumulation at G0/G1 phase at 1 to 2 times IC50 after 24 hrs using propidium iodide by flow cytometry
[13] = test system: HT-29; test: Cytotoxicity against human HT-29 cells assessed as reduction in PCNA expression at 50 to 500 nM after 24 hrs by ELISA relative to vehicle treated control; type: functional, cell-based; how it was run: as §5
[14] = test system: HT-29; test: Induction of ROS generation in human HT-29 cells assessed as increase in intracellular superoxide anion level at 250 nM after 1 hr using DHE staining by flow cytometry relative to control; type: functional; how it was run: as §2
[15] = test system: HT-29; test: Cytotoxicity against human HT-29 cells assessed as reduction in PCNA expression at 25 nM after 24 hrs by ELISA relative to vehicle treated control; type: functional; parameters: scale not given: the % may be the effect or the level left; how it was run: as §5
[16] = test system: HT-29; test: Induction of apoptosis in human HT-29 cells assessed as early apoptotic cells at 100 nM after 24 hrs using annexin-V staining by flow cytometry relative to control; type: functional; how it was run: as §6
[17] = test system: HT-29; test: Induction of apoptosis in human HT-29 cells assessed as early apoptotic cells at 10 nM after 24 hrs using annexin-V staining by flow cytometry relative to control; type: functional; how it was run: as §6
[18] = test system: HT-29; test: Cell cycle arrest in human HT-29 cells assessed as accumulation at G0/G1 phase at 50 nM after 24 hrs using propidium iodide by flow cytometry (reference value: 39.6%); type: functional; how it was run: as §1
[19] = test system: HT-29; test: Induction of ROS generation in human HT-29 cells assessed as increase in intracellular peroxide level at 50 nM after 1 hr using DCFDA staining by flow cytometry relative to control; type: functional; how it was run: as §4
[20] = test system: HT-29; test: Cell cycle arrest in human HT-29 cells assessed as reduction in G2/M phase at 100 nM after 24 hrs using propidium iodide by flow cytometry (reference value: 28.5%); type: functional; parameters: scale not given: the % may be the effect or the level left; how it was run: as §1
[21] = test system: HT-29; test: Cell cycle arrest in human HT-29 cells assessed as reduction in G2/M phase at 50 nM after 24 hrs using propidium iodide by flow cytometry (reference value: 28.5%); type: functional; parameters: scale not given: the % may be the effect or the level left; how it was run: as §1
[22] = test system: HT-29; test: Cell cycle arrest in human HT-29 cells assessed as reduction in S phase at 100 nM after 24 hrs using propidium iodide by flow cytometry (reference value: 31.9%); type: functional; parameters: scale not given: the % may be the effect or the level left; how it was run: as §1
[23] = test system: HT-29; test: Cytotoxicity against human HT-29 cells assessed as reduction in PCNA expression at 10 nM after 24 hrs by ELISA relative to vehicle treated control; type: functional; parameters: scale not given: the % may be the effect or the level left; how it was run: as §5
[24] = test system: HT-29; test: Induction of apoptosis in human HT-29 cells assessed as early apoptotic cells at 25 nM after 24 hrs using annexin-V staining by flow cytometry relative to control; type: functional; how it was run: as §6
[25] = test system: HT-29; test: Induction of ROS generation in human HT-29 cells assessed as increase in intracellular superoxide anion level at 50 nM after 1 hr using DHE staining by flow cytometry relative to control
[26] = test system: HT-29; test: Cytotoxicity against human HT-29 cells assessed as reduction in PCNA expression at 100 nM after 24 hrs by ELISA relative to vehicle treated control; type: functional; parameters: scale not given: the % may be the effect or the level left; how it was run: as §5
[27] = test system: HT-29; test: Cytotoxicity against human HT-29 cells assessed as reduction in PCNA expression at 50 nM after 24 hrs by ELISA relative to vehicle treated control; type: functional; parameters: scale not given: the % may be the effect or the level left; how it was run: as §5
[28] = test system: HT-29; test: Cell cycle arrest in human HT-29 cells assessed as accumulation at G0/G1 phase at 100 nM after 24 hrs using propidium iodide by flow cytometry (reference value: 39.6%); type: functional; how it was run: as §1
[29] = test system: HT-29; test: Cell cycle arrest in human HT-29 cells assessed as reduction in S phase at 50 nM after 24 hrs using propidium iodide by flow cytometry (reference value: 31.9%); type: functional; parameters: scale not given: the % may be the effect or the level left; how it was run: as §1
[30] = test system: HT-29; test: Induction of apoptosis in human HT-29 cells assessed as early apoptotic cells at 50 nM after 24 hrs using annexin-V staining by flow cytometry relative to control; type: functional; how it was run: as §6
[31] = test system: HT-29; test: Cytotoxicity against human HT-29 cells assessed as reduction in PCNA expression after 24 hrs by ELISA; type: functional, cell-based; how it was run: as §5

For `O=C(CCCO[N+](=O)[O-])Oc1ccc(C(=O)Oc2ccc(-c3cc(=S)ss3)cc2)cc1`, the Activity [1] was “Active”, the “fold change (FC)” value [2] was 10 and the IC50 [3] was 0.45 µM. The “fold change (FC)” value [4] was 11, the Activity [5] was “Active” and the Activity [6] was “Active”. For the same compound, the Activity [7] was “Active”, the IC50 [8] was 0.38 µM and the Activity [9] was “Active”.
`COc1ccc(C(=O)Oc2ccc(-c3cc(=S)ss3)cc2)cc1OC(=O)CCCO[N+](=O)[O-]` gave an IC50 [3] of 0.43 µM and an IC50 [8] of 0.33 µM.
With `O=C(CCCO[N+](=O)[O-])Oc1cccc(C(=O)Oc2ccc(-c3cc(=S)ss3)cc2)c1` the IC50 [3] was 0.22 µM, the “fold change (FC)” value [10] was 15 and the Activity [6] was “Active”. The Activity [11] was “Active”, the Activity [7] was “Active” and the Activity [12] was “Active”. For the same compound, the IC50 [8] was 0.11 µM, the Activity [13] was “Active” and the “fold change (FC)” value [14] was 21.
`O=C(CCCO[N+](=O)[O-])Oc1ccc(Cl)cc1C(=O)Oc1ccc(-c2cc(=S)ss2)cc1` gave an IC50 [3] of 0.4 µM and an IC50 [8] of 0.17 µM.
For `COc1cc(C(=O)Oc2ccc(-c3cc(=S)ss3)cc2)ccc1OC(=O)CCCO[N+](=O)[O-]`, the IC50 [3] was 0.13 µM and the IC50 [8] was 0.22 µM.
`O=C(CCCO[N+](=O)[O-])Oc1cccc(C(=O)Oc2ccc(-c3cc(=S)ss3)cc2)c1Cl` was tested, and the IC50 [3] was 0.21 µM and the IC50 [8] was 0.14 µM.
In the case of `CC(=O)Oc1ccccc1C(=O)O` [ASPIRIN], the IC50 [3] is reported as > 5000 µM and the IC50 [8] is reported as > 5000 µM.
Compound `O=C(CCCO[N+](=O)[O-])Oc1ccccc1C(=O)Oc1ccc(-c2cc(=S)ss2)cc1` has an Activity [15] of 65%, an Activity [16] of 78% and an Activity [17] of 15%. The Activity [18] was 53.6%, the “fold change (FC)” value [19] was 16 and the Activity [20] was 9.9%. It also gave an Activity [21] of 20.3%, an Activity [22] of 18.2% and an Activity [23] of 80%. For the same compound, the Activity [24] was 35%, the “fold change (FC)” value [25] was 18 and the Activity [26] was 20%. The Activity [27] was 48%, the Activity [28] was 71.9% and the Activity [29] was 26.1%. For the same compound, the Activity [30] was 65%, the IC50 [8] was 0.057 µM and the Activity [31] was “Dose-dependent effect”.
`O=C(CCCO[N+](=O)[O-])Oc1ccc(C(=O)Oc2ccc(-c3cc(=S)ss3)cc2)cc1Cl` was tested, and the IC50 [3] was 0.06 µM and the IC50 [8] was 0.33 µM.
For `COc1ccc(OC(=O)CCCO[N+](=O)[O-])c(C(=O)Oc2ccc(-c3cc(=S)ss3)cc2)c1`, the IC50 [3] was 0.2 µM and the IC50 [8] was 0.38 µM.
